# High-throughput results (PubChem)
# CHO parental Ca – counter-screen: ATP calcium response change in parental CHO cells; parental CHO-K1, ATP-induced calcium, Fluo-8 fluorescence; 330,000 tested, 0.63% active; inhibition, % at 5.6 µM; AID 463079;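 active means inhibition above that plate's mean sample inhibition plus 3 SD, cut at about 26% in these data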;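 further: 0% = ATP-challenged DMSO wells and 100% = DMSO wells without ATP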
#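 Test system: untransfected parental CHO cell line. Compound: one dose, 5.6 µM nominal. Detection: intracellular calcium via Fluo-8 no-wash fluorescent dye. Measure: % inhibition. Benchmarks: ATP-challenged DMSO wells low, unchallenged DMSO wells high.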
# OX1R antag-1 – blocks the human orexin 1 receptor. O43613. OX1R-expressing cells, FRET antagonist read-out. inhibition, % at 6.6 µM. 330,000 tested, 1.8% active. AID 485270; in the data active means inhibition mostly above about 38%, no sharp cut-off; inactive means mostly below about 40%;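 further: 0% = agonist challenge alone and 100% = reference antagonist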
# TAAR1 antag – antagonists of human TAAR1. CHO RD-HGA16 TAAR1, Fluo-8 calcium fluorescence, antagonist. inhibition, % at 3 µM. 360,000 tested, 1.5% active. AID 624466;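 active means inhibition above a per-plate cutoff, the mean inhibition of test compounds on that plate plus 3 SD, cut at about 49% in these data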;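 further: 0% = DMSO plus EC80 beta-PEA response and 100% = DMSO alone without agonist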
# Target sequence (Q96RJ0 whole entry, looked up): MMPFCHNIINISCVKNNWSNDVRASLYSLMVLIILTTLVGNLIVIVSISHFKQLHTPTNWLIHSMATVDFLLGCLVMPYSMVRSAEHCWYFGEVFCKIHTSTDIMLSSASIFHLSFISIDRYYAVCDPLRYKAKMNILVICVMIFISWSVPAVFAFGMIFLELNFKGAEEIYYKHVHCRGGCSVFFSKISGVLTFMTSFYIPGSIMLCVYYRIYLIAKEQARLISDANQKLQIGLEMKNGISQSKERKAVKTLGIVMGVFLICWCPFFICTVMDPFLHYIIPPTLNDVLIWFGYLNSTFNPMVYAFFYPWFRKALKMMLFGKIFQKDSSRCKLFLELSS
#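 Assay system: CHO-derived RD-HGA16 cells stably expressing human TAAR1 plus Gα16. Timing: 140 s kinetic read after compound, 140 s after agonist. Technique: kinetic Fluo-8 calcium fluorescence measurement. Measure: % inhibition of agonist calcium response.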
# OX1R antag-2 – blocks the human orexin 1 receptor; O43613; CHO/OX1R cells, Fluo-8 calcium fluorescence, orexin A; inhibition, % at 5 µM; 330,000 tested, 0.43% active;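 active means inhibition above its plate's threshold, mean inhibition of all tested compounds on the plate plus 3 SD, cut at about 37% in these data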;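 further: 0% = orexin A challenge wells and 100% = SB-334867-A antagonist wells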
# TAAR1 agonist – agonists of human TAAR1 | CHO RD-HGA16 TAAR1, Fluo-8 calcium fluorescence; vehicle wells 0%, saturating PEA agonist 100% | activation, % at 3 µM | 360,000 tested, 0.99% active;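 active means activation above the mean activation of all test compounds in the run plus 3 SD, cut at about 38% in these data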
#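 Test system: RD-HGA16 (CHO) cells co-expressing Gα16 and hTAAR1 / Benchmarks: DMSO vehicle as 0%, PEA at EC100 as 100% / Repeats: no replicates (n 1) / Measure: % activation from peak over basal fluorescence ratio, DMSO-to-PEA scaled / Timing: 17-24 h plating, Fluo-8 75 min 37 °C, 30 min RT / Technique: kinetic Fluo-8 calcium fluorescence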
# GPR7 antagonist – human neuropeptides B/W receptor 1 antagonism. P48145. GPR7-expressing cells, fluorescence antagonist assay. inhibition, % at 4.4 µM. 290,000 tested, 1.1% active. AID 1861; in the data active means inhibition above about 16%, passing the limit was not always enough;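 further: cells stimulated with the agonist NPW; 0% = agonist with vehicle and 100% = vehicle without agonist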
# Target sequence (P48145 whole entry, looked up): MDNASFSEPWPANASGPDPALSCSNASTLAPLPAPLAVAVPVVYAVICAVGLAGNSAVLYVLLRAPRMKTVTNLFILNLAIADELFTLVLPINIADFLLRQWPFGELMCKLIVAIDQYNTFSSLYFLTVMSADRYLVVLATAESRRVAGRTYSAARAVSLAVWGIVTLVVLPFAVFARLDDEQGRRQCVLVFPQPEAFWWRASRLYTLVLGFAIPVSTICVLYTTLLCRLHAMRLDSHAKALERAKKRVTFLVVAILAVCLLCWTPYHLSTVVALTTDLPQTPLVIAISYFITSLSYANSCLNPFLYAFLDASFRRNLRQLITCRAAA
# An asterisk follows results filed as active; x = no result shown. In the library only some 4.6% were active in any assay of this set; here they are far more common.
SMILES,CHO parental Ca,OX1R antag-1,TAAR1 antag,OX1R antag-2,TAAR1 agonist,GPR7 antagonist
CCC(C)(C)n1nnnc1C(c1cc2ccc(OC)cc2[nH]c1=O)N1CCc2ccccc2C1 (centres undefined),-10.2,13.0,3.0,-13.1,74.7*,-8.9
CCCCNc1c(-c2ccc(OC)c(SC3CCCCC3)c2)nc2ccc(C)cn12,98.5*,31.7*,85.2*,90.2*,25.9,x
C=CCN=C1NC(c2ccc(F)cc2)C(C(=O)OC)=C(C)N1C (centres undefined),x,x,-5.6,x,4.1,x
CSc1ccccc1NC(=O)c1cc(-c2cccnc2)nc2ccc(Br)cc12,-19.0,11.3,50.0*,-8.3,4.1,-12.0
COc1ccc(CCNC(=O)c2ccc(=O)[nH]n2)cc1OC,39.6*,4.1,-3.2,-3.0,5.2,4.1
COc1ccc(C2CC(=O)C(c3ccc(Cl)c(Cl)c3)=CN2Cc2ccccc2)cc1 (centres undefined),x,x,-5.4,x,4.7,x
O=C(c1ccccc1)c1coc2c1C(=O)c1ccccc1C2=O,-12.7,42.9,-26.8,-20.1,2.1,-9.1
Fc1ccc(Nc2nnc(C(F)(F)F)s2)cc1Cl,40.1*,55.8*,-9.8,22.5,1.2,2.8
Cc1ccccc1-n1c(=O)c(C#N)cc2c(=O)n3ccccc3nc21,-11.9,48.5*,6.0,-8.9,7.6,8.2
N#Cc1ccc(CSc2nnc(-c3ccncc3)n2CCc2ccccc2)cc1,-21.8,46.8,-13.5,-14.8,5.4,5.7
Cc1ccc(S(=O)(=O)NC(=O)ON=Cc2ccc3c(c2)OCO3)cc1,x,x,-6.9,x,0.7,x
CCC1(C)OC(=O)N2CCc3c(C)[nH]c4c(C)ccc(c34)C21C (centres undefined),-10.0,5.0,-10.6,-9.7,0.8,17.8*
CC(C)OC(=O)CSc1nnc(-c2ccc(Cl)cc2Cl)o1,-13.5,16.2,-6.6,-21.4,4.0,-10.4
CCc1cc2c(nc1CC)CCCN2S(=O)(=O)c1ccc(C#N)cc1,x,x,9.4,x,1.4,x
NC(=O)c1nsc(C(=O)N(c2ccccc2)C(C(=O)NC2CCCC2)c2ccc3ncccc3c2)c1N (centres undefined),-6.9,16.7,51.3*,-4.4,8.3,-14.4
O=c1[nH]c(=O)c2cc([N+](=O)[O-])cc([N+](=O)[O-])c2[nH]1,-7.1,51.7*,-13.8,-13.6,5.2,-4.2
Cc1cc(=O)oc2c(CN3CCCC3)c(O)ccc12,-7.2,0.5,-16.5,-11.5,4.3,-9.0
N=c1c2c(ncn1Cc1ccco1)Oc1ccc3ccccc3c1C2c1ccccc1 (centres undefined),-13.6,24.3,-27.7,-30.6,-2.5,-6.9
Cc1ccc(NC(=S)N(CCCN2CCCC2)Cc2cccn2Cc2ccc(Cl)cc2)cc1Cl,-15.7,7.5,-39.2,-6.0,10.6,15.1
CN(C)CCCNS(=O)(=O)c1ccc(N2CCC(c3ccc(Cl)cc3)=N2)cc1,11.0,15.7,25.5,8.5,7.1,40.9*
O=C(c1ccc(NC(=S)NCc2ccc(Cl)cc2)cc1)N1CCCCC1,-5.0,-6.9,16.6,-4.4,43.7*,13.9
C/C(=N\NC(=O)c1nnn(-c2nonc2N)c1C)c1ccc(-c2ccccc2)cc1,-4.8,11.1,0.3,-65.3,6.5,19.7*
Cc1[nH]c2ccccc2c1C(=O)CN1C(=O)NC2(CC(C)CC(C)(C)C2)C1=O (centres undefined),-7.1,19.5,53.4*,-2.5,17.0,18.6*
CCN(CC(=O)Nc1ccc(C(=O)OC)cc1)C1CCCCC1,-13.3,13.8,-5.7,-25.4,5.2,-1.7
N#Cc1cccc(C#N)c1Oc1ccc(S(=O)(=O)Nc2ccc(Cl)cc2)cc1,42.9*,12.6,12.2,13.2,17.5,15.4
SMILES,CHO parental Ca,OX1R antag-1,TAAR1 antag,OX1R antag-2,TAAR1 agonist,GPR7 antagonist
Cc1ccc(NC(=O)c2ncn(CCCN(C)CCc3ccccn3)n2)cc1C,x,x,-7.5,x,-0.1,x
COC(=O)C1=C(C)N(Cc2ccccc2C(F)(F)F)C(=NCc2ccc(C(F)(F)F)cc2)NC1c1cccc(F)c1 (centres undefined),x,x,-23.5,x,8.9,x
Cc1cccc(C)c1NC(=O)COC(=O)c1c2c(nc3ccccc13)/C(=C\c1ccc3c(c1)OCO3)CCC2,37.9,39.4,53.5*,45.4,25.7,3.6
CC(=O)C1=CCC(c2ccc(C)o2)N(S(=O)(=O)c2ccc(C)cc2)C1 (centres undefined),x,x,-16.1,x,-2.8,x
O=C(Nc1ccc(Cl)cc1)NC1CCCCC1Cc1ccco1 (centres undefined),14.1,46.5*,25.7,-2.2,11.8,-10.6
O=C(Nc1ccc2nc3n(c(=O)c2c1)CCCC3)c1cccc([N+](=O)[O-])c1,-15.9,38.2,3.9,-18.6,1.3,-8.4
NC(=O)c1c(NC(=O)c2ccc(F)cc2Cl)sc2c1CCC2,-15.7,43.5*,-4.3,-15.7,-2.9,-10.7
C=CCNCCOCCOc1ccc(Cl)cc1C(C)(C)C,-6.3,7.7,2.1,-16.4,10.6,4.9
CC1C(=O)N(Cc2cn(CCC3OCCO3)nn2)CCS(=O)(=O)N1Cc1ccc(-c2ccc(Cl)cc2)cc1 (centres undefined),x,x,51.9*,x,15.0,x
COc1cc2sc3cc(NCc4ccc(C)o4)ccc3c(=O)c2cc1OC,-18.1,45.3*,17.4,4.0,0.7,x
COc1ccc(NC(C)=O)cc1S(=O)(=O)Nc1ccc(S(=O)(=O)N2CCCCC2)cc1,0.9,6.4,-7.6,-11.8,1.8,x
Cc1cc2nc(N=C(N)N)nc(C)c2cc1C,x,x,-4.7,x,0.7,19.0*
CC1Cc2ccccc2N1C(=O)CSc1nc2c(c(=O)n(C)c(=O)n2C)n1Cc1ccccc1 (centres undefined),-30.8,36.6,52.2*,-22.1,16.9,-14.8
Cc1cccn2cc(CCNS(=O)(=O)c3ccc([N+](=O)[O-])cc3)nc12,-4.9,26.1,-3.3,-14.9,1.1,-5.8
COc1ccc(Br)cc1/C=C/C(=O)c1ccc(NC(C)=O)cc1,-5.7,57.7,56.1*,-5.5,12.6,5.7
Clc1ccsc1-c1csc(-c2cccnc2)n1,-17.5,71.3*,5.1,16.9,1.8,-4.9
COc1cc(C(=O)OCCCc2cc3ccccc3c(=O)o2)cc(OC)c1OC,-20.9,15.1,2.7,-17.0,3.9,x
CCn1c(SCc2nc3scc(-c4ccccc4)c3c(=O)[nH]2)nnc1-c1cccs1,-43.2,56.1*,14.4,-6.4,2.4,-1.8
COc1ccc(C(=O)c2cnc(/N=C/N(C)C)s2)cc1,3.9,46.1*,1.5,-9.6,11.6,-2.4
CC1=C/C(=C(/c2cc(C)c(O)c(Br)c2)c2ccccc2S(=O)(=O)O)C=C(Br)C1=O,4.8,41.3*,0.2,-5.9,0.2,-6.3
COC(=O)c1cn(NC(=O)Cc2cccc(C(F)(F)F)c2)c(=O)c2ccccc12,1.5,76.4*,-19.9,-8.1,2.8,-6.9
O=C1Nc2ccccc2Nc2ccc([N+](=O)[O-])cc21,9.8,11.1,-11.5,-19.9,5.4,2.2
